The record followed here is ChEMBL document CHEMBL1127293, “Mobilization of iron by chiral and achiral anionic 3-hydroxypyrid-4-ones” (1994).

Experiment [1] concerns Rattus norvegicus. The experiment in a line: Biliary excretion of iron was measured after giving intravenous dose of 0.2 mmol/kg during treatment period in rat. Type of experiment: functional. In short, it runs like this:
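Female Sprague-Dawley rats, previously untreated, served as their own controls. Biliary iron collected 0.5 h for control, then 2 h after tail-vein injection (warm-water tail passage beforehand) under anesthesia; animals recovered between periods and were kept in metabolic cages with free tap water. Iron measured by atomic absorption at 248.3 nm; rate as μg Fe/h.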

For experiment [2], the system named is Rattus norvegicus. As to the kind of experiment: Urinary iron excretion was measured after giving oral dose of 1 mmol/kg during treatment period in rat. Type of experiment: functional, Urine. In short, it runs like this:
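Female Sprague-Dawley rats as own controls; under ether anesthesia at about 6 p.m., gavage of 1 mL Millipore water (control period) or chelator solution, 1 mL per 200 g rat. Urine collected 15 h overnight in metabolic cages separating feces, tap water ad libitum. Iron by atomic absorption at 248.3 nm; significance p ≤ 0.05.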

Molecule `Cc1c(O)c(=O)ccn1C(CC(C)C)C(=O)O` (stereo not given) gave a biliary iron excretion in experiment [1] of 11600 µg/h. In experiment [2], this molecule displayed a urinary iron excretion of 8550 µg/15 h.

On to `Cc1c(O)c(=O)ccn1Cc1ccc(C(=O)O)cc1`, for which, in experiment [1], the biliary iron excretion worked out at 13700 µg/h. The urinary iron excretion in experiment [2] turned out to be 1550 µg/15 h.

As to `Cc1c(O)c(=O)ccn1C(CCC(=O)O)C(=O)O` (stereo not given), in experiment [1], the biliary iron excretion is 1150 µg/h. Also, in experiment [2], the urinary iron excretion was found to be 170 µg/15 h.

In turn, `Cc1c(O)c(=O)ccn1C(Cc1ccccc1)C(=O)O` (stereo not given) returned a biliary iron excretion in experiment [1] of 8300 µg/h. Also, the urinary iron excretion in experiment [2] was determined as 1280 µg/15 h.

In experiment [1], `CSCCC(C(=O)O)n1ccc(=O)c(O)c1C` (stereo not given) gave a biliary iron excretion of 12700 µg/h. Also, the urinary iron excretion in experiment [2] amounted to 1740 µg/15 h.

Consider `Cc1c(O)c(=O)ccn1-c1ccc(C(=O)O)cc1`, for which the biliary iron excretion in experiment [1] is 9390 µg/h. Also, the urinary iron excretion in experiment [2] came out at 1110 µg/15 h.

In the case of `Cc1c(O)c(=O)ccn1C(CO)C(=O)O` (stereo not given), the biliary iron excretion in experiment [1] is 4180 µg/h. The molecule further had a urinary iron excretion in experiment [2] of 1790 µg/15 h.

Turning to `Cc1c(O)c(=O)ccn1[C@@H](C)C(=O)O`, the Treatment period in experiment [1] was found to be 6240; in experiment [2], 3840.

The molecule `Cc1c(O)c(=O)ccn1C` [DEFERIPRONE] yielded a biliary iron excretion in experiment [1] of 4810 µg/h. The same molecule came in with a urinary iron excretion in experiment [2] of 17300 µg/15 h.

With `Cc1c(O)c(=O)ccn1[C@H](C)C(=O)O`, the values for the Treatment period in experiment [1] and in experiment [2] were 4580 and 4010, respectively.
